IC50 data for ten compounds are collected here from ChEMBL document CHEMBL1141338, “Cytotoxic sesquiterpene lactones from Pseudoelephantopus spicatus” (J Nat Prod, 2007).

≈ marks a conversion by molar mass, not a printed value.

In experiment [1] the test system is HepG2. The experiment is described as follows: Cytotoxicity against human HepG2 cells. Type of experiment: functional, cell-based. Summed up:
(§1)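 Panel lines are HepG2 hepatocellular carcinoma, MDA-MB-231 breast carcinoma and A-549 lung carcinoma (human); cytotoxicity evaluated alongside Hep3B and MCF-7 in the same screen.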

Experiment [2] has as its system MDA-MB-231. The experiment is described as follows: Cytotoxicity against human MDA-MB-231 cell. The class given is functional, cell-based. A digest of the protocol:
as §1

For experiment [3], the system named is A549. Nature of the experiment: Cytotoxicity against human A549 cells. The class given is functional, cell-based. Summed up: as §1
Experiment [4] is described as follows: Cytotoxicity against human Hep3B cells. Type of experiment: functional, cell-based, Hep 3B2. Summed up:
(§2)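 Human Hep3B hepatocellular carcinoma and MCF-7 breast carcinoma lines; cytotoxicity reported as IC50 in µg/mL; doxorubicin included as positive control.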

Experiment [5] deals with MCF7. Nature of the experiment: Cytotoxicity against human MCF7 cells. Type of experiment: functional, cell-based. Summed up: as §2

For the compound `COCC1=C2/C(=C\[C@@]3(C)CC[C@](O)(O3)[C@@](C)(O)C[C@@H]2OC(C)=O)OC1=O`, the IC50 in experiment [1], in experiment [2] and in experiment [3] was over 5 µg/mL in each case.

Take `COCC1=C2[C@@H](OC(C)=O)C[C@@](C)(OC(C)=O)[C@@]3(O)CC[C@@](C)(O)[C@H](OC(C)=O)[C@@]23OC1=O`: the IC50 in experiment [1], in experiment [2] and in experiment [3] was over 5 µg/mL each time.

`COc1cccc2c1C(=O)c1c(O)c3c(c(O)c1C2=O)C[C@@](O)(C(=O)CO)C[C@@H]3O[C@H]1C[C@H](N)[C@H](O)[C@H](C)O1` [DOXORUBICIN] returned an IC50 in experiment [4] of 0.06 µg/mL (≈ 0.11 µM).

As for `CC(=O)OCC1=C2/C(=C\[C@@]3(C)CC[C@](O)(O3)[C@@](C)(O)C[C@@H]2O)OC1=O` [PITOCARPHIN D], the IC50 in experiment [1], in experiment [2] and in experiment [3] was over 5 µg/mL each time.

On to `CC(=O)OCC1=C2[C@@H](OC(C)=O)C[C@@]3(C)O[C@]2(C[C@](C)(O)CCC3=O)OC1=O` [SPICATOLIDE A], for which the IC50 in experiment [1], in experiment [2] and in experiment [3] was over 5 µg/mL each time.

In the case of `C/C=C(\C)C(=O)O[C@H]1C[C@](C)(O)[C@]2(O)CC[C@](C)(/C=C3/OC(=O)C(COC)=C31)O2` [SPICATOLIDE E], the IC50 in experiment [1], in experiment [2] and in experiment [3] was over 5 µg/mL each time.

With `COCC1=C2[C@@H](O)C[C@@]3(C)O[C@]2(C[C@](C)(O)CCC3=O)OC1=O` [SPICATOLIDE F], the IC50 in experiment [1] is over 5 µg/mL; in experiment [4], 3.2 µg/mL (≈ 9.81 µM); in experiment [5] it was 2.4 µg/mL (≈ 7.35 µM); in experiment [2], over 5 µg/mL; in experiment [3] it was over 5 µg/mL.

Take `COCC1=C2[C@@H](OC(C)=O)C[C@@]3(C)O[C@@]2(OC1=O)[C@H](O)[C@@]1(C)CC[C@]3(O)O1` [SPICATOLIDE G]: the IC50 in experiment [1] is over 5 µg/mL; in experiment [4] it was 6.1 µg/mL (≈ 15.9 µM); in experiment [5], 4.8 µg/mL (≈ 12.5 µM); in experiment [2] it was over 5 µg/mL; in experiment [3], over 5 µg/mL.

Consider `C=C1CC[C@@H]2[C@H](OC(=O)[C@H]2C)[C@H]2[C@H](C)OC(=O)C[C@@H]12` [SPICATOLIDE H], for which the IC50 in experiment [1], in experiment [2] and in experiment [3] was over 5 µg/mL in each case.

On to `COCC1=C2/C(=C\[C@@]3(C)CC[C@](O)(O3)[C@@](C)(O)C[C@@H]2O)OC1=O` [SPICATOLIDES D], for which the IC50 in experiment [1] is over 5 µg/mL; in experiment [4] it was 4.8 µg/mL (≈ 14.7 µM); in experiment [5], 5.1 µg/mL (≈ 15.6 µM); in experiment [2], over 5 µg/mL; in experiment [3] it was over 5 µg/mL.
